Among the data in ChEMBL document CHEMBL1143576, “Discovery of 2-arylthiazolidine-4-carboxylic acid amides as a new class of cytotoxic agents for prostate cancer” (J Med Chem, 2005) are IC50 values, retold here.

SMILES strings stand for the structures. pIC50: −log10 of the molar value.

Experiment [1] deals with PPC-1. Description: Antiproliferative activity against prostate cancer PPC-1 cell line using sulforhodamine B(SRB) assay. In kind it is functional, cell-based. The conditions noted are these: Homo sapiens. In outline: (§1)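 Cells seeded at 1000 to 5000 per well, depending on growth rate, and exposed to a range of concentrations for 96 h, in three to five replicates. Stocks were 5 to 20 mM in DMSO, diluted into complete medium. Endpoint cell number was measured by SRB: 10% trichloroacetic acid fixation, 0.4% SRB stain, absorbance at 540 nm.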

The subject of experiment [2] is LNCaP. Kind of experiment: Antiproliferative activity against prostate cancer LNCaP Cell line using sulforhodamine B(SRB) assay. The format is functional, cell-based. The following applies: Homo sapiens, Prostate gland. An outline of the steps: as §1
In experiment [3] the test system is TSU. Kind of experiment: Antiproliferative activity against prostate cancer TSU-Pr1 cell line using sulforhodamine B(SRB) assay. The format is functional, cell-based. The conditions noted are these: Homo sapiens. An outline of the steps: as §1
Experiment [4] deals with DU-145. Kind of experiment: Antiproliferative activity against prostate cancer DU-145 cell line using sulforhodamine B(SRB) assay. In kind it is functional, cell-based. The conditions noted are these: Homo sapiens. In outline:
as §1

Experiment [5] relates to PC-3. Description: Antiproliferative activity against prostate cancer PC-3 cell line using sulforhodamine B(SRB) assay. In kind it is functional, cell-based, Homo sapiens. The conditions noted are these: Homo sapiens, PC-3; read-out: IC50. An outline of the steps: as §1
In experiment [6] the test system is RH7777. Kind of experiment: Antiproliferative effect against RH7777 cell line using sulforhodamine B(SRB) assay. In kind it is functional, cell-based. The conditions noted are these: Rattus norvegicus. An outline of the steps: as §1

The pIC50 is the negative decadic logarithm of the IC50, by convention in mol/L. As for `CCCCCCCCCCCCCCCCCCNC(=O)[C@H]1CSC(c2ccc(-c3ccccc3)cc2)N1` (stereo partly specified), the pIC50 in experiment [1], in experiment [2], in experiment [3], in experiment [4], in experiment [5] and in experiment [6] was under 4.70 in each case.
Regarding `CCCCCCCCCCCCCCCCCCNC(=O)[C@H]1CSC(c2cccnc2)N1` (stereo partly specified), the pIC50 in experiment [1] was 5.54; in experiment [2] it was 5.44; in experiment [3] it was 5.11; in experiment [4] it was 5.12; in experiment [5], 5.04; in experiment [6] it was 4.98.
As to `CCCCCCCCCCCCCCCCCCNC(=O)[C@H]1CSC(CCCCCCCCCCCC)N1` (stereo partly specified), the negative logarithm of the IC50 (pIC50) in experiment [1] is 4.89; in experiment [2], 4.92; in experiment [3], 4.97; in experiment [4], 5.05; in experiment [5], 4.82; in experiment [6], about 4.70.
Turning to `CCCCCCCCCCCCCCCCCCNC(=O)[C@H]1CSC(c2ccc(N(C)C)cc2)N1` (stereo partly specified), the pIC50 in experiment [1] is 5.96; in experiment [2], 5.80; in experiment [3] it was 5.52; in experiment [4] it was 5.28; in experiment [5], 5.22; in experiment [6], under 4.70.
For the compound `CCCCCCCCCCCCCCCCCCNC(=O)[C@H]1CSC(c2cc(F)cc(F)c2)N1` (stereo partly specified), the pIC50 in experiment [1] is 4.97; in experiment [2], 4.95; in experiment [3] it was under 4.70; in experiment [4], under 4.70; in experiment [5] it was under 4.70; in experiment [6] it was under 4.70.
On to `CCCCCCCCCCCCCCCCCCNC(=O)[C@H]1CSC(c2ccc(F)cc2)N1` (stereo partly specified), for which the negative logarithm of the IC50 (pIC50) in experiment [1] was 5.68; in experiment [2], 5.72; in experiment [3] it was 5.27; in experiment [4], 5.24; in experiment [5], 5.17; in experiment [6], 4.76.
Turning to `CCCCCCCCCCCCCCCCCCNC(=O)[C@H]1CSC(c2ccc([N+](=O)[O-])cc2)N1` (stereo partly specified), the pIC50 in experiment [1] was 4.82; in experiment [2], 5.08; in experiment [3], 4.80; in experiment [4] it was 4.82; in experiment [5], about 4.70; in experiment [6] it was about 4.70.
In the case of `CCCCCCCCCCCCCCCCCCNC(=O)[C@H]1CSC(c2ccccc2)N1C(C)=O` (stereo partly specified), the negative logarithm of the IC50 (pIC50) in experiment [1] was 4.90; in experiment [2], 4.79; in experiment [3], under 4.70; in experiment [4] it was about 4.70; in experiment [5], about 4.70; in experiment [6], under 4.70.
On to `CCCCCCCCCCCCCCCCCCNC(=O)[C@H]1CSC(c2ccc(Br)cc2)N1` (stereo partly specified), for which the negative logarithm of the IC50 (pIC50) was 5.43 in experiment [1]; 5.29 in experiment [2]; 4.74 in experiment [3]; 4.86 in experiment [4]; 4.76 in experiment [5]; under 4.70 in experiment [6].
Take `CCCCCCCCCCCCCCCCCCNC(=O)[C@H]1CSC(c2ccc(C#N)cc2)N1` (stereo partly specified): the pIC50 in experiment [1] was 5.30; in experiment [2], 5.23; in experiment [3] it was under 4.70; in experiment [4], under 4.70; in experiment [5], under 4.70; in experiment [6], under 4.70.
Consider `CCCCCCCCCCCCCCCCCCNC(=O)[C@H]1CSC(c2ccc(F)c(Br)c2)N1` (stereo partly specified), for which the negative-log IC50 (pIC50) was 5.33 in experiment [1]; 5.52 in experiment [2]; 4.85 in experiment [3]; 4.95 in experiment [4]; 4.87 in experiment [5]; 4.70 in experiment [6].
`CCCCCCCCCCCCCCCCCCNC(=O)[C@H]1CSC(c2ccc(OC)cc2)N1` (stereo partly specified): the pIC50 was 5.82 in experiment [1]; 5.68 in experiment [2]; 5.06 in experiment [4]; about 4.70 in experiment [5]; under 4.70 in experiment [6].
Consider `CC(=O)O[C@H]1C(=O)[C@@]2(C)[C@H]([C@H](OC(=O)c3ccccc3)[C@]3(O)C[C@H](OC(=O)[C@H](O)[C@@H](NC(=O)c4ccccc4)c4ccccc4)C(C)=C1C3(C)C)[C@]1(OC(C)=O)CO[C@@H]1C[C@@H]2O` [PACLITAXEL], for which the pIC50 in experiment [1] is 8.47; in experiment [2], 8.70; in experiment [3], 8.68; in experiment [4], 8.57; in experiment [5], 8.47.
